Assay [1] deals with Mus musculus. Nature of the assay: Antitumor activity against P388 leukemia in intraperitoneally for 5 days. Format: functional. The method in brief: (§1)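 CDF1 hybrid male or female mice, 10 per group, were inoculated ip with 10^6 viable P388 cells on day 0. Drugs in distilled water were given ip (0.1 mL/10 g body weight) daily D1-5. Vehicle, 5-fluorouracil and BD 84 were given the same way. T/C = median survival day of treated / controls × 100; T/C > 128% was significant; cures counted at D60.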

Assay [2] has as its system Mus musculus. Nature of the assay: Median survival day of B16 melanoma infected mice, when a dose of 5 mg/kg administered intraperitoneally. Format: functional. Conditions: route intraperitoneal. In a few lines: (§2)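 B16 melanoma in hybrid BD F1 mice. At D0 each mouse was inoculated ip with 0.5 mL of homogenate made from 1 g of tumour in 10 mL of physiological serum. Compounds were given ip daily at the stated doses for 9 days (D1-9), with cis-platinum 0.5 mg/kg under the same schedule as positive control.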

In assay [3] the test system is Mus musculus. Nature of the assay: Survivors at day D30 when a dose of 20 mg/kg administered intravenously to L1210 leukemia mice model. Format: functional. Conditions: route intravenous.
Assay [4] concerns Mus musculus. Nature of the assay: Median survival day of B16 melanoma infected mice, when a dose of 1.25 mg/kg administered intraperitoneally. Conditions: route intraperitoneal.
In assay [5] the test system is Mus musculus. Nature of the assay: Weight change in g when a dose of 100 mg/kg (iv) to P388 leukemia model. Format: functional. The method in brief: (§3)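 Mice (10 per group) were inoculated ip at D0 with 10^6 P388 leukemia cells and given a single iv dose at D1. Read-outs were weight change (g), median survival day, T/C % versus controls and survivors at D30.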
In assay [6] the test system is Mus musculus. Nature of the assay: Weight change in g when a dose of 20 mg/kg (iv) to L1210 leukemia mice model. Format: functional. The method in brief:
(§4)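 Mice received 10^5 L1210 leukemia cells ip at D0, then a single iv drug dose at D1. Read-outs were weight change (g), median survival day, T/C % and survivors at D30.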

Assay [7] relates to Mus musculus. Nature of the assay: Median survival day in P388 cell line when a dose of 100 mg/kg administered intravenously to mice. Format: functional. Conditions: route intravenous. The method in brief: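 P388 leukaemia in CDF1 hybrid mice, 10 per group. At D0, 10^6 viable cells were inoculated ip, followed by a single iv dose on D1. Weight change, median survival day, T/C (treated/control median survival × 100) and survivors at D30 were recorded.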

The test system of assay [8] is Mus musculus. Nature of the assay: Survivors at day D32 when a dose of 25 mg/kg administered intravenously to mice (C38 adenocarcinoma cell lines) when tested in 10 mice. Format: functional. The following applies: route intravenous. In a few lines: (§5)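 Hybrid BDF1 mice, 10 per test, were implanted sc with a standard 3-mm³ fragment of C38 colon adenocarcinoma. Drug was given iv either on D1 alone or on D2 and D9. Animals were followed per NCI (Geran) protocol.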

The test system of assay [9] is Mus musculus. Nature of the assay: Median tumoral volume in C38 adenocarcinoma model when a dose of 50 mg/kg administered intravenously on D1 to mice. Format: functional. Conditions: route intravenous. In a few lines: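 Geran protocol in hybrid BDF1 mice, 10 per test, implanted sc with a standard 3-mm³ fragment of C38 colon adenocarcinoma. Drug was given iv at the stated doses on D1, or on D2 + D9, and tumor growth was followed.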

Assay [10] has as its system Mus musculus. Nature of the assay: In vivo toxicity test on P388 cells at a dose of 100 mg/kg administered intravenously to mice. Format: functional. Conditions: route intravenous. The method in brief: as §3
Assay [11] deals with Mus musculus. Nature of the assay: Antitumor activity against P388 cells at a dose of 5 mg/kg administered intraperitoneally to mice. Format: functional. The following applies: route intraperitoneal.
Assay [12] deals with Mus musculus. Nature of the assay: Survivors at day 30 when a dose of 20 mg/kg administered to P388 leukemia model when tested in 10 mice. Format: functional. The method in brief: (§6)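 P388 leukaemia in CDF1 hybrid mice, 10 per group. At D0, 10^6 viable cells were inoculated ip, followed by a single ip dose of drug in distilled water on D1. Weight change, median survival day, T/C (treated/control median survival × 100) and survivors at D30 were recorded. Controls were 20 mice.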

The test system of assay [13] is Mus musculus. Nature of the assay: Survivors at day 30 when a dose of 10 mg/kg administered to P388 leukemia infected when tested in 10 mice. Format: functional. In a few lines:
as §6

The test system of assay [14] is Mus musculus. Nature of the assay: Median survival day in P388 cell line when a dose of 20 mg/kg administered intraperitoneally to mice. Format: functional. Conditions: route intraperitoneal. In a few lines: as §6
Assay [15] deals with Mus musculus. Nature of the assay: Antitumor activity against C38 adenocarcinoma cells at a dose of 50 mg/kg administered intravenously in mice; tumor volume at D38 (T/C). Format: functional, MC-38. The following applies: route intravenous. The method in brief: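 Hybrid BD F1 mice, 10 per group, were implanted sc with a standard 3-mm3 C38 colon adenocarcinoma fragment. Drugs were given iv at the stated doses on D1 or on D2 + D9. Read-out was tumor size in treated versus control mice (T/C) at the day stated.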

The test system of assay [16] is Mus musculus. Nature of the assay: Antitumor activity against P388 cells at a dose of 40 mg/kg administered intraperitoneally to P388 leukemia model. Format: functional. The following applies: route intraperitoneal. In a few lines: (§7)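 Mice were inoculated ip with 10^6 P388 leukemia cells at D0, then given a single ip drug dose on D1. Weight change was recorded. T/C % = median survival day of treated / controls × 100; survivors counted at D30; 10 mice per dose group, 20 controls.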

Assay [17] deals with Mus musculus. Nature of the assay: Weight change in g when a dose of 20 mg/kg intravenous administration to L1210 leukemia mice model. Format: functional. The method in brief: as §4
For assay [18], the system named is Mus musculus. Nature of the assay: Antitumor activity against P388 leukemia in mice at a dose of 20 mg/kg administered intraperitoneally. Format: functional, organism-based. On the set-up: dose 20 mg/kg. The method in brief: as §1
In assay [19] the test system is Mus musculus. Nature of the assay: Antitumor activity against P388 cells at a dose of 80 mg/kg administered intraperitoneally to P388 leukemia model. Format: functional. Conditions: dose 40 mg/kg; route intraperitoneal; in the assay text read “40 mg/kg” for “80 mg/kg”. In a few lines:
as §7

The test system of assay [20] is Mus musculus. Nature of the assay: Antitumor activity against P388 cells at a dose of 10 mg/kg administered intraperitoneally to P388 leukemia model. Conditions: route intraperitoneal. Format: functional. In a few lines: as §7
For assay [21], the system named is Mus musculus. Nature of the assay: Survivors at day D32 when a dose of 75 mg/kg administered intravenously to C38 adenocarcinoma mice models; 10/10. Format: functional. Conditions: route intravenous. The method in brief: as §5
In assay [22] the test system is Mus musculus. Nature of the assay: Median survival day of B16 melanoma infected mice when a dose of 1.25 mg/kg administered intraperitoneally. Format: functional. The following applies: route intraperitoneal. In a few lines:
as §2

The subject of assay [23] is Mus musculus. Nature of the assay: Median survival day in P388 cell line when a dose of 40 mg/kg administered intraperitoneally to P388 leukemia model. Format: functional. Conditions: route intraperitoneal. In a few lines:
as §6

The subject of assay [24] is Mus musculus. Nature of the assay: Antitumor activity against B16 melanoma cells at a dose of 20 mg/kg administered intraperitoneally to mice. Format: functional. Conditions: route intraperitoneal. The method in brief:
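Hybrid BD F1 mice were inoculated ip at D0 with 0.5 mL of B16 melanoma homogenate (1 g tumor in 10 mL physiological serum). Drugs were given ip daily D1-9. Cisplatin 0.5 mg/kg was the positive control under the same schedule.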

Assay [25] has as its system Mus musculus. Nature of the assay: Weight change in g when a dose of 10 mg/kg administered intraperitoneally in B-16 melanoma infected mice. The following applies: route intraperitoneal. Format: functional. The method in brief:
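Hybrid BDF1 mice were inoculated ip at D0 with 0.5 mL of B16 melanoma homogenate (1 g tumor in 10 mL physiological serum). Drug was given ip daily on days 1-9, with cis-platinum 0.5 mg/kg as positive control on the same schedule.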

Assay [26] relates to Mus musculus. Nature of the assay: Antitumor activity against P388 leukemia in mice at a dose of 15 mg/kg administered intraperitoneally for 5 days. Format: functional. Conditions: route intraperitoneal. In a few lines:
as §1

For assay [27], the system named is Mus musculus. Nature of the assay: Median survival day in B16 melanoma cell line when a dose of 20 mg/kg administered intraperitoneally to mice. Format: functional. Conditions: route intraperitoneal. In a few lines: as §2
The test system of assay [28] is Mus musculus. Nature of the assay: Survivors at day 30 when a dose of 40 mg/kg to P388 leukemia model; 0/10. Format: functional.
Assay [29] concerns Mus musculus. Nature of the assay: Median survival day in B16 melanoma cell line when a dose of 2.5 mg/kg administered intraperitoneally to mice. Format: functional. The following applies: route intraperitoneal. In a few lines:
as §2

Structures are written as SMILES.

For the compound `Cc1cnc(NCCCN(C)C)c2c3cc(O)ccc3n(C)c12`, the T/C (usually the ratio of treated to control) is “Toxic” in the assay with Mus musculus [1], 236% in the assay on Mus musculus [10] and 173% with Mus musculus [11]. Also, the Median survival day with Mus musculus [2] is 50; in the assay with Mus musculus [4], 29.75; in the assay on Mus musculus [7] it was 25.75; in the assay with Mus musculus [14], 18.75. Further, the Survivors with Mus musculus [3] came to 0; in the assay with Mus musculus [8], 10; in the assay with Mus musculus [12], 1; with Mus musculus [13], 1. Further, the Weight change with Mus musculus [5] is listed as -0.25 g; in the assay on Mus musculus [6], -1.1 g. For the same compound, the Median tumoral volume in the assay on Mus musculus [9] is listed as 2.73 cm*3. For the same compound, in the assay on Mus musculus [15], the Tumor volume is 0%.
In the case of `CCN(CC)CCCNc1ncc(C)c2c1c1cc(O)ccc1n2C`, the T/C in the assay with Mus musculus [16] was 202%; in the assay with Mus musculus [18], “Toxic”; in the assay with Mus musculus [19], 202%; in the assay with Mus musculus [20], 156%. Moreover, the Weight change in the assay with Mus musculus [17] is -0.4 g. For the same compound, the Survivors with Mus musculus [21] is on record as 10. The Median survival day in the assay on Mus musculus [22] came out at 32.25; in the assay on Mus musculus [23] it was 23.
Regarding `CCN(CC)CCCNc1[nH]cc(C)c2nc3ccc(O)cc3c1-2`, the T/C is given as 211% in the assay on Mus musculus [24] and 208% in the assay on Mus musculus [26]. For the same compound, in the assay with Mus musculus [25], the Weight change is listed as 1.6 g. For the same compound, the results for the Median survival day in the assay on Mus musculus [27] and in the assay with Mus musculus [29] were 58 and 34, respectively. This compound also came in with a Survivors in the assay with Mus musculus [28] of 0.

The record behind these values is ChEMBL document CHEMBL1124035, “1-Amino-substituted 4-methyl-5H-pyrido[4,3-b]indoles (gamma-carbolines) as tricyclic analogues of ellipticines: a new class of antineoplastic agents” (1988).
